From ChEMBL document CHEMBL2321674, “Design, synthesis and biological evaluation of sulfur-containing 1,1-bisphosphonic acids as antiparasitic agents” (Eur J Med Chem, 2013)

Tests used:
[1] = system: Vero; assay: Cytotoxicity against african green monkey Vero cells assessed as cell viability at 25 uM; format: cell-based; conditions: chlorocebus sabaeus
[2] = system: Toxoplasma gondii; assay: Antiparasitic activity against Toxoplasma gondii tachyzoite expressing red fluorescence protein assessed as growth inhibition by fluorescence plate reader; format: functional; conditions: read-out: ED50 (the source's name)
Summary of the method: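 T. gondii tachyzoites expressing red fluorescent protein, filtered (3 μm) and needle-passed, inoculated at 10^4/well onto confluent hTerT monolayers in DMEM-HG with 1% FBS, 2 mM glutamine, 1 mM pyruvate, serial drug dilutions; 37 °C, 5% CO2, fluorescence read daily from bottom (ex 510/em 540 nm).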

[3] = biological target: T1, Farnesyl diphosphate synthase (Toxoplasma gondii, UniProt Q197X6); assay: Inhibition of Toxoplasma gondii farnesyl diphosphate synthase assessed as incorporation of [4-14C]IPP measured at 37 degC
T1 sequence (Q197X6 whole entry): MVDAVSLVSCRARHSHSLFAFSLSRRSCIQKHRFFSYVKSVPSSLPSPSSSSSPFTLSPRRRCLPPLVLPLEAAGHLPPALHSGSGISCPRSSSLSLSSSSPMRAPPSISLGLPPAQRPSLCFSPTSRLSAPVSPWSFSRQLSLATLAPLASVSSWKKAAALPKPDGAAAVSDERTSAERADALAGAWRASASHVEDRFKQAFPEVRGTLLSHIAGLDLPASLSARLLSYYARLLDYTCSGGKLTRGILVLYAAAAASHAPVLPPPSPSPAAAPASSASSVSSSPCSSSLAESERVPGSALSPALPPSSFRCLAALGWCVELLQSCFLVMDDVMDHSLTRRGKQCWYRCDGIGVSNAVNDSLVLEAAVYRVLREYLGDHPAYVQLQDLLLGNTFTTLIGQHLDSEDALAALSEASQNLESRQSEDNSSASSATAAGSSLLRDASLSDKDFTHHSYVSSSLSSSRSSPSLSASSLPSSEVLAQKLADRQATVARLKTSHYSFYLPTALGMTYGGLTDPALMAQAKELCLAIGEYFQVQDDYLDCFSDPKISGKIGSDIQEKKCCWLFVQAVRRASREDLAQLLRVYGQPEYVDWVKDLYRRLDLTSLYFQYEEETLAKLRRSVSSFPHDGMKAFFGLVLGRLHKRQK

[4] = system: Trypanosoma cruzi; assay: Antiparasitic activity against Trypanosoma cruzi amastigotes infected in gamma-irradiated vero cells assessed as growth inhibition measured after 3 days by fluorescence assay; format: functional; conditions: light or radiation study, 72 h, read-out: ED50 (the source's name)
[5] = biological target: T2, Farnesyl diphosphate synthase (Trypanosoma cruzi, UniProt Q8WS26); assay: Inhibition of Trypanosoma cruzi farnesyl diphosphate synthase assessed as incorporation of [4-14C]IPP measured at 37 degC
T2 sequence (Q8WS26 whole entry): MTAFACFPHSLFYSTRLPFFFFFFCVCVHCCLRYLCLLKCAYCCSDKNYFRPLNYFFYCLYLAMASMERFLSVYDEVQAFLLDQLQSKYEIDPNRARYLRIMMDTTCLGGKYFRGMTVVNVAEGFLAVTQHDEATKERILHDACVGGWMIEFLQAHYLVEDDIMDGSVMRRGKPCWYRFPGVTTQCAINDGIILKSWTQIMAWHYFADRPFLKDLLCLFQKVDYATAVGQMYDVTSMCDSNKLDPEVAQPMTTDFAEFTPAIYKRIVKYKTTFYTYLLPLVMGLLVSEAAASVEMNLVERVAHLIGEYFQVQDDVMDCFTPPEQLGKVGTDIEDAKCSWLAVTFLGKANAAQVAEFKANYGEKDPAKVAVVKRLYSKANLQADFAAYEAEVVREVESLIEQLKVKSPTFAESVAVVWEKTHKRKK

[6] = Cytotoxicity against hTerT cells assessed as growth inhibition measured at > 200 uM after 3 to 4 days by Alamar Blue assay; format: cell-based; conditions: human
Summary of the method: (§1)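 Non-irradiated confluent hTERT cells in phenol-red-free high-glucose DMEM with 10% Cosmic Calf Serum, washed, serial drug dilutions in quadruplicate, 35 °C, 7% CO2 for 3–4 days. AlamarBlue at 10% of culture volume, 6 h at 35 °C, absorbance at 570 and 600 nm. Percent growth inhibition = 100 minus percent reduction difference versus untreated control; DMSO as toxicity control.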

[7] = Cytotoxicity against hTerT cells assessed as growth inhibition measured at > 1000 uM after 3 to 4 days by Alamar Blue assay; format: cell-based; conditions: human; summary of the method: as §1
[8] = Cytotoxicity against hTerT cells assessed as growth inhibition measured at >= 500 uM after 3 to 4 days by Alamar Blue assay; format: cell-based; conditions: human; summary of the method: as §1

For CCCSCC(P(=O)(O)O)P(=O)(O)O, the Activity [1] was “Non-toxic”, the EC50 [2] was > 10 µM and the IC50 [3] was 0.066 µM. The EC50 [4] was > 20 µM and the IC50 [5] was 0.925 µM.

In the case of CCCCCCCCCC[S+]([O-])CC(P(=O)(O)O)P(=O)(O)O (stereo not drawn), the Activity [1] is reported as “Non-toxic”, the EC50 [2] is reported as 7.6 µM and the IC50 [3] is reported as > 10 µM. For the same molecule, the EC50 [4] was > 20 µM and the IC50 [5] was > 10 µM.

With CCCCCS(=O)(=O)CC(P(=O)(O)O)P(=O)(O)O the Activity [1] was “Non-toxic”, the EC50 [2] was > 10 µM and the IC50 [3] was > 10 µM. The EC50 [4] was > 20 µM and the IC50 [5] was > 10 µM.

For CCCCCCCC[S+](C)CC(P(=O)(O)O)P(=O)(O)O.F[B-](F)(F)F (stereo not drawn), the Activity [1] was “Non-toxic”, the EC50 [2] was 7 µM and the IC50 [3] was 0.013 µM. The EC50 [4] was > 20 µM and the IC50 [5] was 0.04 µM.

In the case of CCCCCC(C)NCC(P(=O)(O)O)P(=O)(O)O (stereo not drawn), the Activity [1] is reported as “Non-toxic”, the EC50 [2] is reported as 11.4 µM and the IC50 [3] is reported as < 1 µM. The EC50 [4] was > 20 µM and the IC50 [5] was > 10 µM.

In the case of CCCCCCCNCC(O)(P(=O)(O)O)P(=O)(O)O, the Activity [1] is reported as “Non-toxic”, the EC50 [2] is reported as > 10 µM and the IC50 [3] is reported as > 1 µM. The EC50 [4] was > 20 µM and the IC50 [5] was > 10 µM.

With CCSCC(P(=O)(O)O)P(=O)(O)O the Activity [1] was “Non-toxic”, the EC50 [2] was > 10 µM and the IC50 [3] was 1.83 µM. For the same molecule, the EC50 [4] was > 20 µM and the IC50 [5] was 0.627 µM.

For CCCCSCC(P(=O)(O)O)P(=O)(O)O, the Activity [1] was “Non-toxic”, the EC50 [2] was > 10 µM and the IC50 [3] was 0.048 µM. The EC50 [4] was > 20 µM and the IC50 [5] was 0.789 µM.

In the case of CCCCCSCC(P(=O)(O)O)P(=O)(O)O, the Activity [1] is reported as “Non-toxic”, the EC50 [2] is reported as > 10 µM and the IC50 [3] is reported as 0.11 µM. The EC50 [4] was > 20 µM and the IC50 [5] was > 10 µM.

For CCCCCCSCC(P(=O)(O)O)P(=O)(O)O, the Activity [1] was “Non-toxic”, the EC50 [2] was 6.5 µM and the IC50 [3] was 0.307 µM. The EC50 [4] was > 20 µM and the IC50 [5] was > 10 µM.

With CCCCCCCSCC(P(=O)(O)O)P(=O)(O)O the Activity [1] was “Non-toxic”, the Activity [6] was “Non-toxic” and the EC50 [2] was 0.97 µM. The IC50 [3] was 0.069 µM, the EC50 [4] was > 20 µM and the IC50 [5] was > 10 µM.

For CCCCCCCCSCC(P(=O)(O)O)P(=O)(O)O, the Activity [7] was “Non-toxic”, the Activity [1] was “Non-toxic” and the EC50 [2] was 2.6 µM. For the same molecule, the IC50 [3] was 0.024 µM, the EC50 [4] was 15.8 µM and the IC50 [5] was 6.39 µM.

For CCCCCCCCCSCC(P(=O)(O)O)P(=O)(O)O, the Activity [8] was “Non-toxic”, the Activity [1] was “Non-toxic” and the EC50 [2] was 1.2 µM. It also gave an IC50 [3] of 0.025 µM, an EC50 [4] of 12.8 µM and an IC50 [5] of 1.7 µM.

With CCCCCCCCCCSCC(P(=O)(O)O)P(=O)(O)O the Activity [1] was “Non-toxic”, the Activity [6] was “Non-toxic” and the EC50 [2] was 1.8 µM. For the same molecule, the IC50 [3] was 0.021 µM, the EC50 [4] was > 20 µM and the IC50 [5] was 0.097 µM.

For CCCC[S+]([O-])CC(P(=O)(O)O)P(=O)(O)O (stereo not drawn), the Activity [1] was “Non-toxic”, the EC50 [2] was > 10 µM and the IC50 [3] was > 10 µM. For the same molecule, the EC50 [4] was > 20 µM and the IC50 [5] was > 10 µM.

For CCCCC[S+]([O-])CC(P(=O)(O)O)P(=O)(O)O (stereo not drawn), the Activity [1] was “Non-toxic”, the EC50 [2] was > 10 µM and the IC50 [3] was > 10 µM. The EC50 [4] was > 20 µM and the IC50 [5] was > 10 µM.

For CCCCCC[S+]([O-])CC(P(=O)(O)O)P(=O)(O)O (stereo not drawn), the Activity [1] was “Non-toxic”, the EC50 [2] was > 10 µM and the IC50 [3] was > 10 µM. For the same molecule, the EC50 [4] was > 20 µM and the IC50 [5] was > 10 µM.

With CCCCCCC[S+]([O-])CC(P(=O)(O)O)P(=O)(O)O (stereo not drawn) the Activity [1] was “Non-toxic”, the EC50 [2] was 5 µM and the IC50 [3] was 0.009 µM. For the same molecule, the EC50 [4] was > 20 µM and the IC50 [5] was > 10 µM.

With CCCCCCCC[S+]([O-])CC(P(=O)(O)O)P(=O)(O)O (stereo not drawn) the Activity [1] was “Non-toxic”, the EC50 [2] was 3 µM and the IC50 [3] was 0.016 µM. The EC50 [4] was > 20 µM and the IC50 [5] was > 10 µM.

With CCCCCCCCC[S+]([O-])CC(P(=O)(O)O)P(=O)(O)O (stereo not drawn) the Activity [7] was “Non-toxic”, the Activity [1] was “Non-toxic” and the EC50 [2] was 1.4 µM. The IC50 [3] was 0.056 µM, the EC50 [4] was 19.4 µM and the IC50 [5] was > 10 µM.

For O=C(Cn1ccnc1[N+](=O)[O-])NCc1ccccc1 [BENZNIDAZOLE], the EC50 [4] was 1.7 µM.

O=P(O)(O)C(O)(Cc1cccnc1)P(=O)(O)O [RISEDRONIC ACID] showed an EC50 [2] of 2.4 µM and an EC50 [4] of 55 µM.
